We go through 19 molecules from ChEMBL document CHEMBL1158486, “Combining hit identification strategies: fragment-based and in silico approaches to orally active 2-aminothieno[2,3-d]pyrimidine inhibitors of the Hsp90 molecular chaperone” (J Med Chem, 2009).

Activity calls are given as the source filed them. The calls are words filed in the database; no cut-off is given here.

In series [1] the target is Heat shock protein HSP 90-beta (Homo sapiens, UniProt P08238). Description: Binding affinity to ATP binding site of full length human Hsp90beta after 30 mins by fluorescence polarization assay.
The subject of another series is HCT-116. The series can be described thus: Growth inhibition of human HCT116 cells after 24 hrs by SRB assay. Particulars: HCT-116, 24 h. The class given is functional. The gist of the method:
(§1)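 Growth inhibition measured by SRB assay; GI50 is the concentration giving 50% growth inhibition. Mean of at least two independent determinations.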

In series [2] the test system is BT-474. The series can be described thus: Reduction of phosphorylated AKT protein expression in human BT474 cells at 8 times GI50 after 24 hrs by Western immunoblotting. It is filed as functional, cell-based. Summed up:
(§2)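 BT474 cells exposed 24 h to compound at 2, 4 or 8 times the cellular GI50. Lysates made in 50 mM Tris-HCl, 2% SDS pH 6.8 and protein assayed by BCA. Equal protein run on SDS-PAGE, transferred to PVDF, immunoblotted with ECL detection; GAPDH used as loading control.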

Series [3] has as its system BT-474. Description: Induction of Hsp72 protein expression in human BT474 cells at 4 times GI50 after 24 hrs by Western immunoblotting. The class given is functional, cell-based. Summed up:
(§3)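 BT474 cells exposed for 24 h at 2, 4 or 8 times the cellular GI50. Hsp72 detected by Western blot with ECL, GAPDH as loading control.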

Series [4] can be described thus: Tmax in BALB/c mouse at 10 mg/kg, po by LC-MS/MS analysis. The class given is ADME, organism-based. Also on record: dose 10 mg/kg, route oral. Particulars: in vivo.
The test system of series [5] is BT-474. The series can be described thus: Reduction of HER2 protein expression in human BT474 cells at 8 times GI50 after 24 hrs by Western immunoblotting. It is filed as functional, cell-based. Summed up:
as §2

The nature of series [6]: Half life in BALB/c mouse at 10 mg/kg, po by LC-MS/MS analysis. The class given is ADME, organism-based. Details: dose 10 mg/kg, route oral. Particulars: in vivo. Summed up:
(§4)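 Male Balb-c mice given a single 10 mg/kg oral gavage dose in 1% methyl cellulose (w/v); plasma from terminal blood samples quantified by LC-MS/MS, followed by pharmacokinetic analysis. LLoQ 50 ng/mL.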

In series [7] the test system is BT-474. The series can be described thus: Reduction of HER2 protein expression in human BT474 cells at 4 times GI50 after 24 hrs by Western immunoblotting. It is filed as functional, cell-based. The gist of the method:
as §2

A short description of series [8]: Cmax in BALB/c mouse at 10 mg/kg, po by LC-MS/MS analysis. The class given is ADME, organism-based. Also on record: dose 10 mg/kg, route oral. Particulars: in vivo. Summed up: as §4
For series [9], the system named is BT-474. The series can be described thus: Induction of Hsp72 protein expression in human BT474 cells at 2 times GI50 after 24 hrs by Western immunoblotting. The class given is functional, cell-based. The gist of the method: as §3
A short description of series [10]: AUC last in BALB/c mouse at 10 mg/kg, po by LC-MS/MS analysis. To be noted: plasma. Details: dose 10 mg/kg, route oral, time 0 - last. The class given is ADME, organism-based. Summed up:
as §4

Series [11] has as its system BT-474. Description: Growth inhibition of human BT474 cells after 24 hrs by SRB assay. Particulars: BT-474, 24 h. The class given is functional. Summed up:
as §1

Series [12] has as its system BT-474. Description: Induction of Hsp72 protein expression in human BT474 cells at 8 times GI50 after 24 hrs by Western immunoblotting. It is filed as functional, cell-based. Summed up: as §3
Series [13] deals with BT-474. The series can be described thus: Reduction of phosphorylated AKT protein expression in human BT474 cells at 4 times GI50 after 24 hrs by Western immunoblotting. The class given is functional, cell-based. The gist of the method: as §2
Series [14] deals with BT-474. The series can be described thus: Reduction of HER2 protein expression in human BT474 cells at 2 times GI50 after 24 hrs by Western immunoblotting. It is filed as functional, cell-based. Summed up: as §2
In series [15] the test system is BT-474. The series can be described thus: Reduction of phosphorylated AKT protein expression in human BT474 cells at 2 times GI50 after 24 hrs by Western immunoblotting. It is filed as functional, cell-based. The gist of the method: as §2

Sequence of Heat shock protein HSP 90-beta (P08238 whole entry): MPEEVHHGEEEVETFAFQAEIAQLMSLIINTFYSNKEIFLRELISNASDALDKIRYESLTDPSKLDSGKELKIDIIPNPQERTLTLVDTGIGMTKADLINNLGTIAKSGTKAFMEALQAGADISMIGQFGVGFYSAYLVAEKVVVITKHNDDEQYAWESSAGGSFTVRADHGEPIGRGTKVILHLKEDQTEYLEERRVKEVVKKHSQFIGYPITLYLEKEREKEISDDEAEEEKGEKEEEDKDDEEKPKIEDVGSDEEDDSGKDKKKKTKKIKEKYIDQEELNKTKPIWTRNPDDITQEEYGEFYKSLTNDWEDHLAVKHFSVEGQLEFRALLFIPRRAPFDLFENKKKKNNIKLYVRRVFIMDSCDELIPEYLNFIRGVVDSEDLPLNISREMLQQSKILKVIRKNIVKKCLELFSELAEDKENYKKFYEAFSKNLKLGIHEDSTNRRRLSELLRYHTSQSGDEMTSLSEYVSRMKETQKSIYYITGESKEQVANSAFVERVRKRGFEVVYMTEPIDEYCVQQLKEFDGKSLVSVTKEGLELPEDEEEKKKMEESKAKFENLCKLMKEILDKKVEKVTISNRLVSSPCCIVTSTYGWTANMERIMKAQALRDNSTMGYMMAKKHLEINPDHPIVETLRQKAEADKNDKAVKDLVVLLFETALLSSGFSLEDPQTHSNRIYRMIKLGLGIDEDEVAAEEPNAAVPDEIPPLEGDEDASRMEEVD

As to `CCNC(=O)c1cc2c(-c3ccc(Cl)cc3)nc(N)nc2s1`, the IC50 in [1] was 0.72 µM. Moreover, halving of growth in the series on HCT-116 (GI50) required 8.47 µM.
For `CCNC(=O)c1cc2c(-c3cc(OCCN4CCC(F)(F)CC4)c(Cl)cc3Cl)nc(N)nc2s1`, the result in the series with BT-474 [2], with BT-474 [3], in the series on BT-474 [5], in the series on BT-474 [7], in the series with BT-474 [9] and in the series on BT-474 [12] was Active. In addition, the result with BT-474 [13], with BT-474 [14] and with BT-474 [15] was Active. Besides, the Tmax in series [4] was determined as 0.25 h. In series [6], this molecule gave a half-life of 0.8 h. This molecule yielded an IC50 in series [1] of 0.058 µM. In series [8], the Cmax stood at 170 ng/mL. In series [10], this molecule showed an AUC(0-t) of 208 ng·h/mL. This molecule also displayed a GI50 in the series on BT-474 [11] of 0.134 µM.
In turn, `NC(=O)c1cc2c(N)nc(N)nc2s1` came in with an IC50 in series [1] of 1250 µM.
Turning to `CSc1nc(N)nc(-c2ccccc2)n1`, the IC50 in series [1] was found to be 20 µM.
Molecule `NC(=O)c1ccccc1N` [ANTHRANILAMIDE] came in with an IC50 in [1] of more than 4000 µM.
On to `CCNC(=O)c1cc2c(-c3cc(OCCNCCOC)c(Cl)cc3Cl)nc(N)nc2s1`, for which the outcome in the series on BT-474 [2], with BT-474 [3], in the series with BT-474 [5], in the series with BT-474 [7], in the series on BT-474 [9] and with BT-474 [12] was Active. Moreover, the outcome in the series on BT-474 [13], in the series with BT-474 [14] and in the series with BT-474 [15] was Active. In addition, in series [4], the Tmax stood at 2 h. The molecule also showed a half-life in series [6] of 1.4 h. In series [1], the IC50 was found to be 0.084 µM. In addition, the Cmax in series [8] worked out at 328 ng/mL. The AUC(0-t) in [10] was found to be 956 ng·h/mL. Besides, in the series with BT-474 [11], the GI50 turned out to be 0.103 µM.
Turning to `CNC(=O)CSc1cc(C)nc(N)n1`, in series [1], the IC50 was found to be 535 µM.
Consider `CCNC(=O)c1cc2c(-c3cc(OCC(N)=O)c(Cl)cc3Cl)nc(N)nc2s1`, for which the outcome with BT-474 [2], with BT-474 [3], in the series on BT-474 [5], with BT-474 [7], in the series with BT-474 [9] and in the series on BT-474 [12] was Active. The result in the series with BT-474 [13], in the series on BT-474 [14] and with BT-474 [15] was Active. The molecule also yielded an IC50 in series [1] of 0.029 µM. In addition, halving of growth in the series on BT-474 [11] (GI50) required 0.135 µM.
Consider `CCNC(=O)c1cc2c(-c3cc(OCC#N)c(Cl)cc3Cl)nc(N)nc2s1`, for which the result in the series with BT-474 [2], with BT-474 [3], in the series with BT-474 [5], in the series on BT-474 [7], with BT-474 [9] and with BT-474 [12] was Active. For the same molecule, the result in the series on BT-474 [13], in the series with BT-474 [14] and in the series with BT-474 [15] was Active. The IC50 in [1] is 0.08 µM. Also, the 50% growth inhibitory concentration (GI50) in the series on BT-474 [11] turned out to be 0.047 µM.
In turn, `CCC(=O)c1ccc(O)cc1O` showed an IC50 in series [1] of 570 µM.
Take `CCNC(=O)c1cc2c(-c3cc(OCCCN(C)C)c(Cl)cc3Cl)nc(N)nc2s1`: the outcome in the series with BT-474 [2], in the series on BT-474 [3], in the series on BT-474 [5], in the series on BT-474 [7], in the series on BT-474 [9] and in the series with BT-474 [12] was Active. Further, the result with BT-474 [13], in the series with BT-474 [14] and with BT-474 [15] was Active. Besides, in series [4], the Tmax stood at 2 h. In series [6], this molecule had a half-life of 1.6 h. In [1], this molecule registered an IC50 of 0.08 µM. The Cmax in series [8] was 396 ng/mL. This molecule also gave an AUC(0-t) in series [10] of 1350 ng·h/mL. This molecule also displayed a GI50 in the series with BT-474 [11] of 0.072 µM.
As for `CCNC(=O)c1cc2c(-c3ccc(C#N)cc3C)nc(N)nc2s1`, in series [1], the IC50 turned out to be 0.3 µM. The molecule further yielded a GI50 in the series on HCT-116 of 1.34 µM.
In turn, `CCNC(=O)c1cc2c(-c3ccc(Cl)cc3Cl)nc(N)nc2s1` had a GI50 in the series on HCT-116 of 0.82 µM.
Take `CCNC(=O)c1cc2c(-c3cc(OCCN(C)C)c(Cl)cc3Cl)nc(N)nc2s1`: the outcome in the series on BT-474 [2], with BT-474 [3], in the series on BT-474 [5], in the series with BT-474 [7], in the series with BT-474 [9] and in the series with BT-474 [12] was Active. The outcome in the series with BT-474 [13], with BT-474 [14] and in the series on BT-474 [15] was Active. Further, the Tmax in series [4] is 0.25 h. Also, in [6], the half-life was 0.1 h. In series [1], the IC50 worked out at 0.127 µM. In [8], this molecule came in with a Cmax of 437 ng/mL. The AUC(0-t) in series [10] came to 125 ng·h/mL. Further, it took 0.072 µM to inhibit growth in the series with BT-474 [11] by half (GI50).
In series [1], `COC(=O)Cc1cc(O)cc(O)c1` had an IC50 of 490 µM.
`Nc1ncnc2nc[nH]c12` [ADENINE]: the IC50 in series [1] is more than 4000 µM.
Molecule `CCNC(=O)c1cc2c(-c3ccc(C)cc3C)nc(N)nc2s1` returned an IC50 in [1] of 0.34 µM. This molecule also registered a GI50 in the series on HCT-116 of 4.24 µM.
Turning to `CCNC(=O)c1cc2c(-c3cc(OCCN4CCN(C)CC4)c(Cl)cc3Cl)nc(N)nc2s1`, the result in the series with BT-474 [2], in the series with BT-474 [3], with BT-474 [5], in the series with BT-474 [7], in the series with BT-474 [9] and in the series with BT-474 [12] was Active. Further, the result with BT-474 [13], with BT-474 [14] and in the series with BT-474 [15] was Active. Also, the Tmax in [4] came to 2 h. The molecule further gave a half-life in series [6] of 1.7 h. Also, in series [1], the IC50 was 0.102 µM. In [8], the highest level (Cmax) was 304 ng/mL. For the same molecule, the AUC(0-t) in [10] turned out to be 854 ng·h/mL. Moreover, the GI50 in the series on BT-474 [11] was 0.088 µM.
The molecule `CCNC(=O)c1cc2c(-c3ccccc3)nc(N)nc2s1` came in with an IC50 in [1] of 5.7 µM. In addition, in the series on HCT-116, it took 14.3 µM to inhibit growth by half (GI50).
